Source: ChEMBL document CHEMBL4041527, “Disulfide Bond-Containing Ajoene Analogues As Novel Quorum Sensing Inhibitors of Pseudomonas aeruginosa” (J Med Chem, 2017)
pIC50: −log10 of the molar value. Calls of active or inactive are those of the source. No cut-off for these calls is given here.

What was measured:
Pseudomonas aeruginosa [1] = experiment: Growth inhibition of Pseudomonas aeruginosa PAO1 harboring reporter plasmid lasB-gfp
[2] = (§1) Inhibition of quorum sensing LasI synthase in Pseudomonas aeruginosa PAO1 harboring reporter plasmid lasB-gfp assessed as reduction in lasB expression measured every 15 mins for 12 hrs by GFP-fluorescence assay
Pseudomonas aeruginosa [3] = experiment: Antibacterial activity against Pseudomonas aeruginosa in bacterial coated silicone implanted BALB/c mouse assessed as reduction in biofilm formation at 10 uM measured at 24 hrs post infection; format: functional
In short: (§2)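 Female BALB/c mice, 8 weeks old. A 4 mm silicone tube was incubated 18 h at 37 °C in 0.9% NaCl with P. aeruginosa (OD600 0.1), then inserted into the peritoneal cavity under ketamine/xylazine. At 2 h post-infection, 200 µL of 10 µM compound (EtOH stock diluted in 20% hydroxypropyl-β-cyclodextrin/saline) was injected at the implant site; vehicle for controls. At 24 h, CFU/mL counted from sonicated implants and homogenized spleens on LB; Mann-Whitney U test.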

RAW264.7 [4] = experiment: Cytotoxicity against mouse RAW264.7 cells at 0.01 to 10 uM measured after 16 hrs by Alamar blue assay; format: cell-based; settings: raw264.7, 16 h
In short: (§3)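 RAW264.7 macrophages in DMEM with 10% FBS, 1 × 10^5 per well, grown 16 h. Cells were washed with PBS and exposed to compound at 0, 0.01, 0.1, 1, 10 or 100 µM for 16 h at 37 °C, 5% CO2. Alamar Blue added, 3 h incubation, OD595 read. Triplicates, mean±s.d., compared with DMSO.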

Pseudomonas aeruginosa [5] = experiment: Antibacterial activity against Pseudomonas aeruginosa infected in BALB/c mouse assessed as reduction in bacterial dissemination in spleen at 10 uM measured at 24 hrs post infection; format: functional; in short: as §2
[6] = test system: Pseudomonas aeruginosa PAO1; experiment: Inhibition of quorum sensing LasI synthase in wild-type Pseudomonas aeruginosa PAO1 assessed as reduction in elastase production at 10 uM incubated for 24 hrs measured every 10 mins for 3 hrs by BODIPY fluorophore-labelled DQ elastin conjugate based fluorescence assay
In short: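 PAO1 wild type, with ∆lasI∆rhlI as negative control, diluted to OD600 0.01 in 5 mL ABTGC with 10 µM compound. Grown 24 h at 37 °C, 200 rpm. Cleared supernatant assayed with BODIPY FL-labelled DQ elastin; fluorescence (ex 490/em 520 nm) read every 10 min for 3 h. Student's t test, mean ± SD.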

[7] = biological target: T1, HTH-type quorum-sensing regulator RhlR (Pseudomonas aeruginosa (strain ATCC 15692 / PAO1 / 1C / PRS 101 / LMG12228)) (UniProt P54292); experiment: Inhibition of quorum sensing regulator protein RhlR in wild-type Pseudomonas aeruginosa PAO1 assessed as reduction in rhamnolipid level at 10 uM after 24 hrs relative to control
T1 sequence (whole entry): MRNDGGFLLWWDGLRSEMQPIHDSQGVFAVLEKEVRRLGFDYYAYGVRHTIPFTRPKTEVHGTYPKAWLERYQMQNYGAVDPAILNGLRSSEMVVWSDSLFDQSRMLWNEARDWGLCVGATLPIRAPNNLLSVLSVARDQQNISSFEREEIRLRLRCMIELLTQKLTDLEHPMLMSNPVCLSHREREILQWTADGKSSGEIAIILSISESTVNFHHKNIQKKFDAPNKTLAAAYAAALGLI
In short: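 PAO1 subculture diluted 100-fold into ABTGC (OD600 0.1) with 10 µM compound, ∆lasI∆rhlI as negative control. Grown 24 h at 37 °C, 200 rpm; final OD600 read. Supernatant extracted twice with diethyl ether and rhamnolipid quantified by a modified orcinol method. Student's t test, mean ± SD.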

[8] = test system: Pseudomonas aeruginosa PAO1; experiment: Inhibition of quorum sensing LasI synthase in Pseudomonas aeruginosa PAO1 harboring reporter plasmid lasB-gfp at 10 uM in presence of bovine serum albumin measured after 18 hrs by GFP-fluorescence assay
In short: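 BSA dissolved in ABTGC at 100 mg/mL, then 2-fold serially diluted across rows; compound final 10 µM. PAO1-lasB-gfp, grown overnight in LB, added at OD600 0.02 in ABTGC. GFP/OD read after 18 h at 37 °C.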

Pseudomonas aeruginosa [9] = experiment: Effect on GFP fluorescence output signal in Pseudomonas aeruginosa PAO1 at 10 uM measured every 15 mins for 12 hrs; format: ADME
In short: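 PAO1-gfp control strain, handled as the lasB-gfp reporter assay. Overnight LB culture diluted in ABTGC to OD600 0.02 and mixed with compound, final 10 µM, DMSO 0.1% final. Incubated at 37 °C; OD600 and GFP fluorescence (ex 485/em 535 nm) read every 15 min for at least 12 h, in triplicate.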

[10] = test system: Pseudomonas aeruginosa PAO1; experiment: as §1
[11] = biological target: T1, HTH-type quorum-sensing regulator RhlR (Pseudomonas aeruginosa (strain ATCC 15692 / PAO1 / 1C / PRS 101 / LMG12228)); experiment: Inhibition of quorum sensing regulator protein RhlR in wild-type Pseudomonas aeruginosa PAO1 assessed as reduction in pyocyanin level at 10 uM after 48 hrs
In short: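 PAO1 wild type, with ∆lasI∆rhlI as negative control, standardized to OD600 0.1 and diluted 100-fold into 25 mL King's medium with 10 µM compound. Grown 48 h at 37 °C, 200 rpm; final OD600 read. Pyocyanin extracted from supernatant with chloroform then 0.2 M HCl; absorbance read on the aqueous layer. Student's t test.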

[12] = Inhibition of quorum sensing regulator protein pqsR in Pseudomonas aeruginosa PAO1 harboring reporter plasmid pqsA-gfp assessed as reduction in pqsA expression measured every 15 mins for 12 hrs by GFP-fluorescence assay
RAW264.7 [13] = experiment: Cytotoxicity against mouse RAW264.7 cells at 100 uM measured after 16 hrs by Alamar blue assay; format: cell-based; settings: raw264.7, 16 h; in short: as §3
[14] = biological target: T2, HTH-type quorum-sensing regulator RhlR (Pseudomonas aeruginosa (strain ATCC 15692 / PAO1 / 1C / PRS 101 / LMG12228), UniProt P54292); experiment: Inhibition of quorum sensing regulator protein RhlR in Pseudomonas aeruginosa PAO1 harboring reporter plasmid rhlA-gfp assessed as reduction in rhlA expression measured every 15 mins for 12 hrs by GFP-fluorescence assay
T2 sequence (P54292 whole entry): T1 sequence (whole entry)

[15] = test system: Pseudomonas aeruginosa PAO1; experiment: Inhibition of quorum sensing LasI synthase in Pseudomonas aeruginosa PAO1 harboring reporter plasmid lasB-gfp assessed as reduction in lasB expression at 10 uM measured every 15 mins for 12 hrs by GFP-fluorescence assay

SMILES | growth inhibition (GI) (Pseudomonas aeruginosa [1]) | pIC50 [2] | also measured
C=CCSSc1nc2ccc(Cl)cc2o1 | Non-Toxic | 5.39 | 
C=CCSSc1nc2ccccc2s1 | Non-Toxic | 6.01 | Activity (Pseudomonas aeruginosa [3]): Active; Activity (RAW264.7 [4]): Non-Toxic; Activity (Pseudomonas aeruginosa [5]): Active; inhibition [6]: Active; inhibition [7]: 50%; inhibition [8]: Active; Activity (Pseudomonas aeruginosa [9]): Non-Toxic; inhibition [10]: Dose-dependent effect; inhibition [11]: Active; pIC50 [12]: 6.48; Activity (RAW264.7 [13]): Toxic; pIC50 [14]: 5.69
O=C(NS(=O)(=O)c1ccccc1)c1ccccc1 |  | 4.44 | inhibition [10]: Dose-dependent effect
c1ccc(SSc2nc3ccccc3s2)cc1 | Non-Toxic | 5.87 | 
CCCSc1nc2ccccc2s1 | Non-Toxic |  | inhibition [10]: inactive
C=CCSc1nc2ccccc2s1 | Non-Toxic |  | inhibition [10]: inactive
C=CCSSc1nnc(N)s1 | Non-Toxic | 5.64 | inhibition [10]: Dose-dependent effect
Clc1ccc(SSc2nc3ccc(Cl)cc3s2)cc1 | Non-Toxic | 5.49 | 
CCOc1ccc2nc(SSc3nc4ccc(OCC)cc4s3)sc2c1 | Non-Toxic | 4.34 | 
Clc1ccc(SSc2nc3ccccc3s2)cc1 | Non-Toxic | 6.25 | Activity (Pseudomonas aeruginosa [3]): Active; Activity (RAW264.7 [4]): Non-Toxic; Activity (Pseudomonas aeruginosa [5]): Active; inhibition [6]: Active; inhibition [7]: 50%; inhibition [8]: Active; Activity (Pseudomonas aeruginosa [9]): Non-Toxic; inhibition [11]: Active; Activity (RAW264.7 [13]): Toxic
Cc1ccc2nc(SSc3nc4ccc(C)cc4s3)sc2c1 | Non-Toxic | 4.77 | 
C=CCSSCc1ccccc1 | Non-Toxic | 4.68 | 
FC(F)(F)c1ccc2nc(SSc3nc4ccc(C(F)(F)F)cc4s3)sc2c1 | Non-Toxic | 4.92 | 
c1ccc2sc(SSC3CCCCC3)nc2c1 | Non-Toxic | 5.22 | 
Clc1ccc(Sc2nc3ccccc3s2)cc1 | Non-Toxic |  | inhibition [10]: inactive
C=CCSSc1nc2ccc(C)cc2s1 | Non-Toxic | 5.95 | 

SMILES | growth inhibition (GI) (Pseudomonas aeruginosa [1]) | pIC50 [2] | also measured
C=CCSSc1nc2ccc(Cl)cc2s1 | Non-Toxic | 6.11 | 
CCOC(=S)SCC#N |  | 5.67 | inhibition [10]: Dose-dependent effect
C=CCSSc1nnnn1-c1ccccc1 | Non-Toxic |  | inhibition [15]: inactive
Cc1ccc2nc(SSc3ccc(Cl)cc3)sc2c1 | Non-Toxic | 6.17 | 
C=CCCSc1nc2ccccc2s1 | Non-Toxic |  | inhibition [10]: inactive
C=CCSSc1nc2ccc(C(F)(F)F)cc2s1 | Non-Toxic | 5.87 | 
C=CCSSc1ccccc1C(=O)OC | Non-Toxic |  | inhibition [15]: inactive
FC(F)(F)c1ccc2nc(SSc3ccc(Cl)cc3)sc2c1 | Non-Toxic | 6.24 | 
C=CCSSc1nc2ccc(OCC)cc2s1 | Non-Toxic | 5.45 | 
C=CCSS/C=C/C[S+]([O-])CC=C (configuration not stated) [AJOENE] | Non-Toxic | 4.82 | pIC50 [14]: 4.30
CCOc1ccc2nc(SSc3ccc(Cl)cc3)sc2c1 | Non-Toxic | 6.14 | 
C=CCSSc1nc2cc(OC)ccc2o1 | Non-Toxic | 5.46 | 
c1ccc2sc(SSc3nc4ccccc4s3)nc2c1 [BENZOTHIAZYL DISULFIDE] | Non-Toxic | 4.84 | 
C[S+]([O-])CCCN=C=S (configuration not stated) | Non-Toxic | 4.51 | 
CCCSSc1nc2ccccc2s1 | Non-Toxic | 5.66 | 
COc1ccc(SSc2nc3ccccc3s2)cc1 | Non-Toxic | 5.78 | 
